High-throughput results deposited in PubChem by several laboratories.
Only some compounds are listed: those with a hit (about 1.7% of all), similar ones and a draw of the others.
Rpn11 inh = Rpn11 (human) deubiquitinase inhibition. human 26S proteasome, Ub4-pepOG fluorescence polarization; 20S core pre-blocked with epoxomicin. hit rate 0.59% among 360,000. calls only at 20 µM. O00487;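 active = inhibition at 20 µM, scaled to each plate's controls, above about 33%, limit read from the data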
IDE act = boosts human insulin-degrading enzyme activity in HEK cells; P14735; FAbeta-B cleavage, fluorescence polarization; 0% vehicle, 100% cell-free pure enzyme wells; activation, % at 5.96 µM; hit rate 0.073% among 340,000; AID 493087;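 active = activation above the mean of all tested compounds plus 3 SD, set per screening campaign, cut at about 17% in these data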
CSN inh = inhibitors of human CSN-mediated cullin deneddylation; Q92905; Purified CSN, SCF-Nedd8-OG deneddylation, fluorescence polarization; inhibition, % at 12.5 µM; hit rate 0.38% among 360,000; AID 651999;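 active = pattern-corrected inhibition above about 35%, with an unprinted fluorescence ratio check between 0.5 and 1.5, limit read from the data, passing the limit was not always enough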
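Material: purified human Csn5 enzyme expressed in HEK293T cells / Medium: Tris buffer pH 7.5, NaCl, DTT, Tween-20, trehalose, ovalbumin / Compound dosing: 12.5 µM single point / Schedule: 90 min incubation of compound, enzyme and substrate at room temperature / Signal: fluorescence polarization of the substrate / Control set: no-enzyme wells high, enzyme-with-substrate wells low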
HNF4A DNA FP = change in binding of human HNF4 alpha to DNA; AID 1224865; activity change, % at 10 µM; HNF4a-FITC DNA binding, fluorescence polarization, 1 h; hit rate 0.3% among 360,000; P41235; in the data active = activity change above about 30%, passing the limit was not always enough
TPT1 inhibitor = blocks Candida albicans tRNA 2'-phosphotransferase | recombinant caTPT1, FP RNA substrate dephosphorylation | inhibition, % at 5 µM | hit rate 0.81% among 300,000 | AID 1962;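 active = inhibition above the mean of all tested compounds plus 3 SD, set per screening campaign, cut at about 24% in these data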
IDE cell inh = inhibits human insulin-degrading enzyme in HEK cells. FAbetaB cleavage, fluorescence polarization. AID 434962. hit rate 0.41% among 320,000. inhibition, % at 5.59 µM. P14735;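 active = percent inhibition above the average of all tested compounds plus 3 SD, set per screening campaign, cut at about 16% in these data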;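 also: IDE supplied by intact live HEK cells; FP after avidin binding of uncleaved biotin substrate so inhibition keeps polarization high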
TPT1 inh confirm = TPT1 (C. albicans) inhibition, confirmation; recombinant caTPT1, fluorescence polarization, RNase T1 coupled; AID 2149; hit rate 74% among 2,400; shares compounds with TPT1 inhibitor; inhibition, % at 5 µM;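 active = inhibition above the primary screen limit, the mean inhibition of all tested compounds plus 3 SD, cut at about 25% in these data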
RNase T1 counter = counter-screen for TPT1 inhibitors: inhibitors of Aspergillus oryzae RNase T1; shares compounds with TPT1 inhibitor; RNase T1 cleavage, fluorescence polarization, 1536-well; inhibition, % at 5 µM; hit rate 83% among 2,400; AID 2153;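 active = inhibition above the solvent-only control well mean plus 3 SD, limit set per screening run, cut at about 23% in these data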;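 also: inhibitors block cleavage so intact labeled substrate keeps polarization high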
IDE cell inh cf = confirmation of human insulin-degrading enzyme inhibitors in cells. shares compounds with IDE cell inh. HEK cells, FAbetaB cleavage, fluorescence polarization. inhibition, % at 5.59 µM. hit rate 51% among 1,200. AID 435028;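 active = mean inhibition across triplicate wells above the cutoff set by the earlier primary insulin-degrading enzyme screen, cut at about 16% in these data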
HEK cytotox = HEK cell cytotoxicity, counter-screen for IDE inhibitors. shares compounds with IDE cell inh. HEK293 cytotoxicity, ATP luminescence. inhibition, % at 5.59 µM. hit rate 28% among 1,200. AID 449730; in the data active = inhibition above about 22%
Rpn11 confirm = confirmation of human proteasome Rpn11 inhibitors; shares compounds with Rpn11 inh; purified human 26S proteasome, Ub4-pepOG fluorescence polarization; proteasome pretreated with epoxomicin; inhibition, % at 20 µM; hit rate 29% among 1,900; AID 602318
MMP-2 inh = blocks human MMP-2, flagging nonselective RPN11 hits | shares compounds with Rpn11 inh | recombinant MMP-2, FRET peptide cleavage fluorescence | inhibition, % at 20 µM | hit rate 4% among 1,900 | AID 602330;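 also: human MMP-2 activated beforehand with APMA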
Target sequence (P08253 whole entry, looked up): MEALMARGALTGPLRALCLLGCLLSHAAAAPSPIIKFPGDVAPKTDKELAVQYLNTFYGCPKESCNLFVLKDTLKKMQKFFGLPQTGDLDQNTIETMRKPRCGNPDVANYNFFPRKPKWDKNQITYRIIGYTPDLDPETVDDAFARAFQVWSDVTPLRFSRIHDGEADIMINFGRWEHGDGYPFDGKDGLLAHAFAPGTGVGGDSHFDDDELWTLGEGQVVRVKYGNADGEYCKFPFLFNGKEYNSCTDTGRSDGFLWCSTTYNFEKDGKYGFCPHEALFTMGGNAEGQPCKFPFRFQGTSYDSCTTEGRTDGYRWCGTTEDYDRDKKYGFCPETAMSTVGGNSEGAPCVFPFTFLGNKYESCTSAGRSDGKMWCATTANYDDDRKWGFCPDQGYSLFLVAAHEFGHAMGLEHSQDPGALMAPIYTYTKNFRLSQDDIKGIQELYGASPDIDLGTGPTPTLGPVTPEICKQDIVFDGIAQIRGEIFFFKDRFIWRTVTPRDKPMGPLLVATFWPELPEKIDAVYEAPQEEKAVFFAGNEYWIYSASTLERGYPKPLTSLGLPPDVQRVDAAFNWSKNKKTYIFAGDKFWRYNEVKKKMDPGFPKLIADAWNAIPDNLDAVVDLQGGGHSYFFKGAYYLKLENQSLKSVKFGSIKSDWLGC
Thrombin inh = counter-screen for RPN11 inhibitors: inhibition of bovine thrombin | shares compounds with Rpn11 inh | bovine thrombin cleavage of Ub4-pepOG, fluorescence polarization | inhibition, % at 20 µM | hit rate 13% among 1,900;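 active = mean inhibition at least 40% at 20 µM, or signal 3 deviations below plate average, so some actives read negative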
A number is an active result; 0 = inactive; - = not tested or not shown; + = active, no number. Rule as the data show it, unless noted: active = inhibition above about 40%; inactive = the rest.

SMILES	Rpn11 inh	IDE act	CSN inh	HNF4A DNA FP	TPT1 inhibitor	IDE cell inh	TPT1 inh confirm	RNase T1 counter	Rpn11 confirm	MMP-2 inh	Thrombin inh	others
N#C/C(=C\c1ccc(O)c(O)c1)C(=O)N1CCc2ccccc21	+	0	0	0	36	0	46	51	70	0	0
CCn1c(C)cc(/C=C2/SC(=S)N(CC(=O)O)C2=O)c1C	+	0	0	44	83	40	94	102	97	0	63	IDE cell inh cf=36;HEK cytotox=0
C=CCOC(=O)C1=C(C)OC(N)=C(C#N)C1c1ccoc1 (configuration not stated)	0	0	0	0	62.4	44.8	59.0	73.8	-	-	-	IDE cell inh cf=40.0;HEK cytotox=0
COc1ccc(/C=C2\SC(=S)N(CCCC(=O)Nc3cccc(C(=O)O)c3)C2=O)cc1OC	+	0	0	0	36	0	50	66	83	0	66
COc1ccc(C(=O)c2c(N)sc3c2CCN(C(=O)OC(C)(C)C)C3)cc1	+	-	0	0	30	0	0	22	0	0	0
Oc1ccc(N=Nc2nc(-c3ccccc3)c(-c3ccccc3)[nH]2)cc1	+	0	0	0	31	0	42	55	0	0	0
Cc1ccc(C(=O)N/N=C/c2c(O)ccc3ccccc23)cn1	+	0	0	45	84	64	93	96	0	0	0	IDE cell inh cf=105;HEK cytotox=96
CCN1CCc2c(sc(NC(=O)c3ccc(S(=O)(=O)N(CC)c4ccccc4)cc3)c2C(N)=O)C1	+	0	0	0	97	0	103	107	76	0	0
O=C1CCCC2=C1C(c1ccc(O)c(O)c1)Nc1ccc3ccccc3c12 (configuration not stated)	0	0	0	0	0	0	-	-	-	-	-
O=C(Cc1ccccc1)NN1C(=O)/C(=C/c2ccc(C(=O)O)cc2)SC1=S	0	0	0	0	0	0	-	-	-	-	-
O=[N+]([O-])c1ccc(/C=N/Nc2ccc3ccccc3c2)o1	+	0	0	0	32	0	39	47	0	0	0
O=C1/C(=C\c2cccc([N+](=O)[O-])c2O)SC(=S)N1Cc1ccccc1	0	0	0	0	0	0	-	-	-	-	-
Cc1cc(OCC(=O)c2ccc(C(F)(F)F)cc2)n2cnnc2n1	0	0	0	0	0	0	-	-	-	-	-
Cc1c(C(=O)N/N=C/c2ccc(O)c(Br)c2)sc(N)c1C#N	+	0	0	0	27	0	0	24	54	0	41
COc1cc(OC)c(OC)cc1/C=C1\Oc2cc(OS(C)(=O)=O)ccc2C1=O	+	0	55	73	75	20	71	78	69	0	0	IDE cell inh cf=18;HEK cytotox=0
O=C(Cc1ccccc1)N/N=C/c1ccc(-c2ccc([N+](=O)[O-])cc2)o1	0	0	0	0	0	0	-	-	-	-	-
COc1ccc(CC(=O)OCC(=O)NC2CC2)cc1	0	0	0	0	-	0	-	-	-	-	-
Cn1nccc1C(=O)N/N=C/c1c(O)ccc2ccccc12	0	0	0	0	37	16	44	49	-	-	-	IDE cell inh cf=22;HEK cytotox=111
Cc1snc(SCc2cccc(Cl)c2)c1C#N	0	0	0	0	0	0	-	-	-	-	-
CCOC(=O)C1=CN(Cc2cccc(F)c2)S(=O)(=O)N(CC)C1CCc1ccccc1 (configuration not stated)	0	0	0	0	-	-	-	-	-	-	-
Cc1cccc2sc(NC(=O)C3CCCN(S(=O)(=O)c4cccc5nonc45)C3)nc12 (configuration not stated)	+	0	0	0	43	0	39	49	41	0	0
COc1ccc(NC(=O)CCCN2C(=O)/C(=C\c3ccco3)SC2=S)cc1	0	0	0	0	0	0	-	-	-	-	-
CC(=O)c1cccc(-c2ccc3c(=O)[nH]c(Nc4ccccc4)cc3c2)c1	+	0	55	0	30	0	59	71	0	0	0
COCCCn1c(=O)/c(=C\c2ccccc2OC(C)C)s/c1=C(/C#N)C(=O)Nc1ccc(C(=O)O)cc1	+	0	0	0	39	0	0	58	0	0	+
CCCN1C(=O)/C(=C/c2c(NCCCOC(C)C)nc3c(C)cccn3c2=O)SC1=S	+	0	56	0	121	0	116	129	84	0	49
SMILES	Rpn11 inh	IDE act	CSN inh	HNF4A DNA FP	TPT1 inhibitor	IDE cell inh	TPT1 inh confirm	RNase T1 counter	Rpn11 confirm	MMP-2 inh	Thrombin inh	others
Oc1ccc(/C=C/c2ccc3ccccc3n2)cc1	0	0	0	0	0	0	-	-	-	-	-
COC(=O)/C=c1/s/c(=C(\C#N)C(=O)NCc2ccco2)n(-c2ccc(C)cc2)c1=O	+	0	0	0	82	0	0	27	0	0	0
Cc1ccc(-n2c(C)c(C)c3c(NCCCO)ncnc32)cc1	0	0	0	0	-	-	-	-	-	-	-
CN1CCS/C1=C/C=C1/SC(=S)N(Cc2ccccc2)C1=O	-	0	0	0	171.0	105.2	169.2	156.7	-	-	-	IDE cell inh cf=81.8;HEK cytotox=0
O=C(CCCN1C(=O)/C(=C\c2cccs2)SC1=S)Nc1ccc(O)cc1C(=O)O	0	0	0	0	0	0	-	-	-	-	-
Cc1ccc(C(=O)/C=C/c2ccc(-c3ccc(C)cc3)o2)cc1	+	0	0	0	39	0	72	79	0	0	0
CN1CCN(C(=O)/C(=C/c2ccc(N(C)C)cc2)NC(=O)c2ccccc2)CC1	+	0	0	0	45	0	48	58	0	0	0
Nc1cc(N)cc(-c2nc3ccccc3o2)c1	0	0	0	0	0	0	-	-	-	-	-
COc1cccc(-n2c(C)nn(C)c2=O)c1	0	0	0	0	0	0	-	-	-	-	-
CC(=Nc1ccc(C)cc1C)c1sc2ccccc2c1O	+	0	0	0	55	0	79	94	0	0	0
Nc1nc(CN2CCCCCC2)nc(Nc2ccccc2)n1	0	0	0	0	0	0	-	-	-	-	-
